Assay results taken from ChEMBL document CHEMBL3769317, “Aminothiazoles as Potent and Selective Sirt2 Inhibitors: A Structure-Activity Relationship Study” (J Med Chem, 2016).
pIC50: −log10 of the molar value. Where a name gives a salt, the structure may show the parent alone. Values belong to the molecule of their own block, whether it stands above or below them. Calls of active or inactive are those of the source. The rule behind the calls is not given here. Where a SMILES comes first, the peptide text is derived from it. Bridges are numbered along the chain shown (N, C = ends). The star is where a group is joined. Tfa = O=C(C(F)(F)F)*

Experiments:
[1] = target: T1, NAD-dependent protein deacetylase sirtuin-1 (Homo sapiens, UniProt Q96EB6); experiment: Inhibition of human SIRT1 by fluorometric assay
T1 sequence (Q96EB6 whole entry): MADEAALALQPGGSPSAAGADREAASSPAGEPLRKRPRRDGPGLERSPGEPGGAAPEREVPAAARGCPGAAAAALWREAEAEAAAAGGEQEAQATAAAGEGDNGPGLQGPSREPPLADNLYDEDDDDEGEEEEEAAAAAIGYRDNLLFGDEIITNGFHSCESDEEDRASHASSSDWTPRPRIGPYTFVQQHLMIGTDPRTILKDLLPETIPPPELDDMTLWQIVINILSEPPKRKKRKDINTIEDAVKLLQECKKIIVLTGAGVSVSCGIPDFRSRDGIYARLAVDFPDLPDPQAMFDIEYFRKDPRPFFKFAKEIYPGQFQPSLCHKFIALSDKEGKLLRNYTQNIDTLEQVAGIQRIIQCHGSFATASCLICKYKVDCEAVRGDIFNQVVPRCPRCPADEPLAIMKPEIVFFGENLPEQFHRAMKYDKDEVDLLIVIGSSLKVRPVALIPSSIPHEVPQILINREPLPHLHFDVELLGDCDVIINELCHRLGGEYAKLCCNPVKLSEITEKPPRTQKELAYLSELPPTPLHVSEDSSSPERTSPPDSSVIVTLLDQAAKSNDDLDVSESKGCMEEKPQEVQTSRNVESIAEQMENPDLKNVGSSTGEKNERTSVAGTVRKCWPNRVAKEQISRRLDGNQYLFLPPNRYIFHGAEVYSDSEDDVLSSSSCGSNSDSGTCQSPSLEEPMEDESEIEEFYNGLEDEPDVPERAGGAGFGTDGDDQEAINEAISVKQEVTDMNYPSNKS
In short: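 Fluorescence-based homogeneous assay with ZMAL (Cbz-Lys(acetyl)-AMC) substrate at 10,5 µM final and NAD+ at 500 µM final, in Tris/NaCl/KCl buffer pH 8.0 with 5% (v/v) DMSO final. Incubated 4 h at 37 °C, then stopped with trypsin/nicotinamide for 20 min at 37 °C. Read at ex 390/em 460 nm against no-inhibitor controls, at least duplicates.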

[2] = target: T2, NAD-dependent protein deacetylase sirtuin-2 (Homo sapiens, UniProt Q8IXJ6); experiment: Inhibition of human SIRT2
T2 sequence (Q8IXJ6 whole entry): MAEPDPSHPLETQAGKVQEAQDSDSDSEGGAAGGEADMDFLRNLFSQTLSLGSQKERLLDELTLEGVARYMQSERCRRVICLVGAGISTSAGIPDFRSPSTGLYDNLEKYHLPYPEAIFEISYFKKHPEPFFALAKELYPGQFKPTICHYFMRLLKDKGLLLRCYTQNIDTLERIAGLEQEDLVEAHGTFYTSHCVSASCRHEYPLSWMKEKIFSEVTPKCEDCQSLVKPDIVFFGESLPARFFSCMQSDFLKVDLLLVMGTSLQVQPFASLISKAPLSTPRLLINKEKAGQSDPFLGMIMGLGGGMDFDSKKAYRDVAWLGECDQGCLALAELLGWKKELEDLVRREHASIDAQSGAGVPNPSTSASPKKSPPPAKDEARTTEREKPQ

[3] = target: T1, NAD-dependent protein deacetylase sirtuin-1; experiment: Inhibition of human SIRT1 using RHKK(Ac)-AMC as substrate preincubated for 10 mins followed by substrate addition by fluorescence assay
[4] = target: T2, NAD-dependent protein deacetylase sirtuin-2; experiment: Inhibition of human SIRT2 using RHKK(Ac)-AMC as substrate preincubated for 10 mins followed by substrate addition by fluorescence assay
[5] = target: T3, NAD-dependent protein deacetylase sirtuin-1 (Homo sapiens) (UniProt Q96EB6); experiment: Inhibition of GST-tagged human SIRT1 (133 to 747 amino acids) using ZMAL as substrate at 200 uM after 4 hrs by fluorescence-based microplate reader method
T3 sequence (whole entry): T1 sequence (Q96EB6 whole entry)

[6] = target: T2, NAD-dependent protein deacetylase sirtuin-2; experiment: Inhibition of N-terminal his6-tagged human SIRT2 (25 to 389 amino acids) using ZMAL as substrate after 4 hrs by fluorescence-based microplate reader method
[7] = target: T4, NAD-dependent protein deacetylase sirtuin-2 (Homo sapiens) (UniProt Q8IXJ6); experiment: Inhibition of SIRT2 in human HeLa cells assessed as tubulin hyperacetylation at 10 uM after 1 hr by DAPI staining-based immunofluorescence microscopy relative to control; assay type: cell-based
T4 sequence (whole entry): T2 sequence (Q8IXJ6 whole entry)
In short: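 HeLa cells, 0.5 x 10^4 per 12 mm coverslip, were plated overnight, then exposed for 1 h to 10 µM compound added from 10 mM DMSO stocks, with DMSO vehicle controls. The microtubule network was immunostained for acetylation and nuclei were counterstained with DAPI, followed by immunofluorescence microscopy.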

[8] = target: T4, NAD-dependent protein deacetylase sirtuin-2 (Homo sapiens); experiment: Inhibition of SIRT2 in human HeLa cells assessed as tubulin acetylation at 10 uM after 1 hr by Western blotting method; assay type: cell-based
In short: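 HeLa cells grown in high-glucose DMEM with 10% FCS and kanamycin at 37 °C, 5% CO2. 1.5 x 10^4 cells per well were plated overnight, then exposed to compound for 1 h from 10 mM DMSO stocks, with DMSO vehicle controls. Cells were lysed in reducing sample buffer and run on SDS-PAGE/PVDF. Blots were probed for acetyl-α-tubulin Lys40 (6-11B-1) and then GAPDH. Values were normalized to the mean control on the same blot.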

[9] = target: T1, NAD-dependent protein deacetylase sirtuin-1; experiment: Inhibition of GST-tagged human SIRT1 (133 to 747 amino acids) using ZMAL as substrate after 4 hrs by fluorescence-based microplate reader method

SMILES: CC(C)[C@@H]1NC(=O)[C@H](Cc2c[nH]cn2)NC(=O)[C@H](Cc2ccc(O)cc2)NC(=O)[C@H]([C@@H](C)O)NC(=O)[C@H](Cc2c[nH]cn2)NC(=O)[C@H](Cc2ccc(O)cc2)NC(=O)CSC[C@@H](C(N)=O)NC(=O)[C@H](Cc2ccc(O)cc2)NC(=O)[C@H](Cc2ccc(O)cc2)NC(=O)[C@H](CC(N)=O)NC(=O)[C@H]([C@@H](C)O)NC(=O)[C@H](CCCNC(=N)N)NC(=O)[C@H](CCCNC(=N)N)NC(=O)[C@H](CCCCNC(=O)C(F)(F)F)NC1=O ({CH2CO}-YHTYHVK(Tfa)RRTNYYC-NH2; thioether N-14)
pIC50 [2]: 9.00

SMILES: COc1ccc2ccccc2c1Cn1cnc2sc3c(c2c1=O)CCC(NCc1cccnc1)C3 (stereo not given)
pIC50 [3]: < 4.00
pIC50 [4]: 5.84

SMILES: Cc1cc(C)nc(SCC(=O)Nc2ncc(Cc3cccc4ccccc34)s2)n1
inhibition [5]: < 10%
pIC50 [9]: < 4.30

Continued, values first:

pIC50 [1]: < 4.40
SMILES: N#C/C(=C/c1ccc(-c2cc(Cl)ccc2Cl)o1)C(=O)Nc1cccc2ncccc12

inhibition [5]: 29%
pIC50 [6]: 6.74
inhibition [7]: Active
inhibition [8]: Active
SMILES: Cc1cc(C)nc(SCC(=O)Nc2ncc(Cc3cccc4ccc(Cl)cc34)s2)n1
